# Measured values: ChEMBL document CHEMBL4706497, “The structure-based optimization of δ-sultone-fused pyrazoles as selective BuChE inhibitors” (Eur J Med Chem, 2020)
# The source made the active and inactive calls. The calls are words filed in the database; no cut-off is given here.
# System: not listed separately
# Test: Antioxidant activity assessed as free radical scavenging activity at 100 uM measured after 2 hrs under dark conditions by DPPH assay relative to control
# Format: functional
# Settings: not given
# Procedure, shortened: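 Each compound at 100 μM mixed with DPPH (140 μM) and incubated 2 h in the dark at 37 °C. Absorbance read at 520 nm. Reduction percentage = (1 − A_C/A₀) × 100%, with A_C and A₀ the absorbance with and without compound. Ascorbic acid served as standard.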
row,SMILES,inhibition [%]
1,O=S1(=O)CCc2c(CN(CCO)Cc3cccc(Cl)c3)nn(-c3ccccc3F)c2O1,4.7
2,CCN(Cc1ccc(Br)cc1)Cc1nn(-c2ccccc2F)c2c1CCS(=O)(=O)O2,12.9
3,CN(Cc1ccc(Cl)cc1)Cc1nn(-c2ccccc2F)c2c1CCS(=O)(=O)O2,6.1
4,COc1ccc(CN(CCO)Cc2nn(-c3ccccc3F)c3c2CCS(=O)(=O)O3)cc1OC,5.5
5,O=S1(=O)CCc2c(CN(CCO)Cc3cccc(Br)c3)nn(-c3ccccc3F)c2O1,0.8
6,COCCN(Cc1ccc(F)cc1)Cc1nn(-c2ccccc2F)c2c1CCS(=O)(=O)O2,6.3
7,O=S1(=O)CCc2c(CN(CCO)Cc3cccc(F)c3)nn(-c3ccccc3F)c2O1,5
8,COCCN(Cc1ccc(Cl)cc1)Cc1nn(-c2ccccc2F)c2c1CCS(=O)(=O)O2,3.6
9,CN(Cc1ccc(F)cc1)Cc1nn(-c2ccccc2F)c2c1CCS(=O)(=O)O2,5.7
10,CN(Cc1ccc(Br)cc1)Cc1nn(-c2ccccc2F)c2c1CCS(=O)(=O)O2,0.2
11,COCCN(Cc1ccccc1)Cc1nn(-c2ccccc2F)c2c1CCS(=O)(=O)O2,2.3
12,O=S1(=O)CCc2c(CN(CCO)Cc3ccc(F)cc3)nn(-c3ccccc3F)c2O1,5.5
13,COc1ccc(CN(CCO)Cc2nn(-c3ccccc3F)c3c2CCS(=O)(=O)O3)cc1,3.2
14,O=S1(=O)CCc2c(CN(CCO)Cc3ccc(Cl)cc3Cl)nn(-c3ccccc3F)c2O1,1.8
15,Cc1ccc(CN(CCO)Cc2nn(-c3ccccc3F)c3c2CCS(=O)(=O)O3)cc1,5.2
16,CCN(Cc1ccc(F)cc1)Cc1nn(-c2ccccc2F)c2c1CCS(=O)(=O)O2,0.6
17,COCCN(Cc1ccc(Br)cc1)Cc1nn(-c2ccccc2F)c2c1CCS(=O)(=O)O2,4.8
18,O=S1(=O)CCc2c(CN(CCO)Cc3ccccc3)nn(-c3ccccc3F)c2O1,5.4
19,O=S1(=O)CCc2c(CN(CCO)Cc3ccc(Cl)cc3)nn(-c3ccccc3F)c2O1,10.2
20,O=S1(=O)CCc2c(CN(CCO)Cc3ccc(Br)cc3)nn(-c3ccccc3F)c2O1,22.2
21,CCN(Cc1ccccc1)Cc1nn(-c2ccccc2F)c2c1CCS(=O)(=O)O2,1.8
22,CCN(Cc1ccc(Cl)cc1)Cc1nn(-c2ccccc2F)c2c1CCS(=O)(=O)O2,4.2

# System: HepG2
# Test: Cytotoxicity against human HepG2 cells assessed as reduction in cell viability at 10 to 25 uM measured after 24 hrs by MTT assay
# Format: cell-based
# Settings: hepg2, 24 h, dose 10-25 µM
# Procedure, shortened: (§1)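 HepG2 and LO2 cells grown in DMEM with 10% FBS, penicillin/streptomycin, 37 °C, 5% CO2. Cells seeded at 1×10^4/well, cultured 24 h, then exposed 24 h to compound diluted in DMEM (range 1–50 μM). MTT 0.5 mg/mL added for 4 h, formazan dissolved in DMSO, OD read at 492 nm. Viability is given relative to medium-only blank (100%); three independent experiments.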
row,SMILES,Activity
1,O=S1(=O)CCc2c(CN(CCO)Cc3ccc(Br)cc3)nn(-c3ccccc3F)c2O1,Non-Toxic

# Target: T1, Cholinesterase (Equus caballus, UniProt P81908)
# Test: Inhibition of equine serum BuChE using butyrylthiocholine iodide as substrate preincubated with enzyme for 20 mins followed by addition of substrate and measured after 20 mins by DTNB reagent based Ellman's method
# Format: cell-free
# Settings: not given
# Procedure, shortened: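 Enzyme at 0.036 U/mL in 0.1 M phosphate buffer pH 8, preincubated with inhibitor 20 min at 37 °C. Then 0.5 mM butyrylthiocholine iodide and 0.35 mM DTNB added, and A410 read after 20 min. IC50 taken graphically from log concentration vs % inhibition curves. Mean ± SEM of at least three independent experiments.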
# T1 sequence (P81908 whole entry): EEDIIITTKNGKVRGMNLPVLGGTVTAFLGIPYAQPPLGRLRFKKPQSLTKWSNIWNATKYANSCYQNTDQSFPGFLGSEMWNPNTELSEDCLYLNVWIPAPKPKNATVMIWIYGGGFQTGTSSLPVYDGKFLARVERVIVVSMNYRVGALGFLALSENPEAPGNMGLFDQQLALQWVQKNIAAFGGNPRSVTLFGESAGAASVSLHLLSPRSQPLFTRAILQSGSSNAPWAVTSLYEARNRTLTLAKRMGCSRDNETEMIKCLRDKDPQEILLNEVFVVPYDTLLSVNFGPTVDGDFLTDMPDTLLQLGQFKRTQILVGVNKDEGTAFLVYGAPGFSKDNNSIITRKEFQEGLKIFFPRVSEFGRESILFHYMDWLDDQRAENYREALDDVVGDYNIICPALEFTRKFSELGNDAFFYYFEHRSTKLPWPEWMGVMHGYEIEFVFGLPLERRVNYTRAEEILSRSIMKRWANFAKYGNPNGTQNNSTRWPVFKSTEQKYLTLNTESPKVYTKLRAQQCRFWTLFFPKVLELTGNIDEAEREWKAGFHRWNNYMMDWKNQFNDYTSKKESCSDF
row,SMILES,IC50 [nM]
1,O=S1(=O)CCc2c(CN(CCO)Cc3cccc(Cl)c3)nn(-c3ccccc3F)c2O1,190
2,O=S1(=O)CCc2c(-c3ccccc3)nn(-c3ccccc3F)c2O1,180
3,CCN(Cc1ccc(Br)cc1)Cc1nn(-c2ccccc2F)c2c1CCS(=O)(=O)O2,70
4,CN(Cc1ccc(Cl)cc1)Cc1nn(-c2ccccc2F)c2c1CCS(=O)(=O)O2,20
5,COc1ccc(CN(CCO)Cc2nn(-c3ccccc3F)c3c2CCS(=O)(=O)O3)cc1OC,560
6,O=S1(=O)CCc2c(-c3ccc(Br)cc3)nn(-c3ccccc3F)c2O1,470
7,O=S1(=O)CCc2c(CN(CCO)Cc3cccc(Br)c3)nn(-c3ccccc3F)c2O1,330
8,COCCN(Cc1ccc(F)cc1)Cc1nn(-c2ccccc2F)c2c1CCS(=O)(=O)O2,110
9,O=S1(=O)CCc2c(CN(CCO)Cc3cccc(F)c3)nn(-c3ccccc3F)c2O1,90
10,COCCN(Cc1ccc(Cl)cc1)Cc1nn(-c2ccccc2F)c2c1CCS(=O)(=O)O2,90
11,CN(Cc1ccc(F)cc1)Cc1nn(-c2ccccc2F)c2c1CCS(=O)(=O)O2,40
12,CN(Cc1ccc(Br)cc1)Cc1nn(-c2ccccc2F)c2c1CCS(=O)(=O)O2,70
13,COCCN(Cc1ccccc1)Cc1nn(-c2ccccc2F)c2c1CCS(=O)(=O)O2,240
14,O=S1(=O)CCc2c(CN(CCO)Cc3ccc(F)cc3)nn(-c3ccccc3F)c2O1,8.3
15,COc1ccc(CN(CCO)Cc2nn(-c3ccccc3F)c3c2CCS(=O)(=O)O3)cc1,260
16,O=S1(=O)CCc2c(CN(CCO)Cc3ccc(Cl)cc3Cl)nn(-c3ccccc3F)c2O1,90
17,Cc1ccc(CN(CCO)Cc2nn(-c3ccccc3F)c3c2CCS(=O)(=O)O3)cc1,170
18,CCN(Cc1ccc(F)cc1)Cc1nn(-c2ccccc2F)c2c1CCS(=O)(=O)O2,70
19,COCCN(Cc1ccc(Br)cc1)Cc1nn(-c2ccccc2F)c2c1CCS(=O)(=O)O2,150
20,O=S1(=O)CCc2c(CN(CCO)Cc3ccccc3)nn(-c3ccccc3F)c2O1,40
21,O=S1(=O)CCc2c(CN(CCO)Cc3ccc(Cl)cc3)nn(-c3ccccc3F)c2O1,90
22,O=S1(=O)CCc2c(CN(CCO)Cc3ccc(Br)cc3)nn(-c3ccccc3F)c2O1,7.7
23,CCN(Cc1ccccc1)Cc1nn(-c2ccccc2F)c2c1CCS(=O)(=O)O2,80
24,CCN(Cc1ccc(Cl)cc1)Cc1nn(-c2ccccc2F)c2c1CCS(=O)(=O)O2,40

# Target: Cholinesterase (Equus caballus) (UniProt P81908)
# Test: Reversible inhibition of equine serum BChE using butyrylthiolcholine iodide as substrate at 0.02 to 0.08 uM by Lineweaver-Burk plot analysis
# Format: cell-free
# Settings: dose 0.02-0.08 µM
# Procedure, shortened: (§2)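 Run under the standard Ellman conditions (0.036 U/mL enzyme, pH 8, 37 °C). Six butyrylthiocholine concentrations (0.1–1 mM) crossed with inhibitor at 0, 0.02, 0.04 and 0.08 μM. Lineweaver-Burk plots and secondary plots used for mode of inhibition and Ki. Reversibility tested by varying enzyme at 0–0.72 U/mL at each inhibitor concentration.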
# Chain of Cholinesterase (Equus caballus) (P81908 whole entry): as above
row,SMILES,inhibition
1,O=S1(=O)CCc2c(CN(CCO)Cc3ccc(Br)cc3)nn(-c3ccccc3F)c2O1,Active

# System: L02
# Test: Cytotoxicity against human L02 cells assessed as reduction in cell viability at 10 to 25 uM measured after 24 hrs by MTT assay
# Format: cell-based
# Settings: l02, 24 h, dose 10-25 µM
# Procedure, shortened: as §1
row,SMILES,Activity
1,O=S1(=O)CCc2c(CN(CCO)Cc3ccc(Br)cc3)nn(-c3ccccc3F)c2O1,Non-Toxic

# System: HepG2
# Test: Cytotoxicity against human HepG2 cells assessed as reduction in cell viability at 50 uM measured after 24 hrs by MTT assay
# Format: cell-based
# Settings: hepg2, 24 h
# Procedure, shortened: as §1
row,SMILES,Activity [%]
1,O=S1(=O)CCc2c(CN(CCO)Cc3ccc(Br)cc3)nn(-c3ccccc3F)c2O1,82.8

# Target: Acetylcholinesterase (AChE) (Electrophorus electricus, UniProt O42275)
# Test: Inhibition of recombinant electric eel AChE using acetylthiocholine iodide as substrate at 20 uM preincubated with enzyme for 20 mins followed by addition of substrate and measured after 20 mins by DTNB reagent based Ellman's method
# Settings: probe acetylthiocholine iodide, time 40 min
# Procedure, shortened: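 Enzyme at 0.036 U/mL in 0.1 M phosphate buffer pH 8, preincubated 20 min at 37 °C with compound at 20 μM. Then 0.35 mM acetylthiocholine iodide and 0.35 mM DTNB added, and A410 read after 20 min. Percent inhibition compared with a no-inhibitor control.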
# Chain of Acetylcholinesterase (AChE) (O42275 whole entry): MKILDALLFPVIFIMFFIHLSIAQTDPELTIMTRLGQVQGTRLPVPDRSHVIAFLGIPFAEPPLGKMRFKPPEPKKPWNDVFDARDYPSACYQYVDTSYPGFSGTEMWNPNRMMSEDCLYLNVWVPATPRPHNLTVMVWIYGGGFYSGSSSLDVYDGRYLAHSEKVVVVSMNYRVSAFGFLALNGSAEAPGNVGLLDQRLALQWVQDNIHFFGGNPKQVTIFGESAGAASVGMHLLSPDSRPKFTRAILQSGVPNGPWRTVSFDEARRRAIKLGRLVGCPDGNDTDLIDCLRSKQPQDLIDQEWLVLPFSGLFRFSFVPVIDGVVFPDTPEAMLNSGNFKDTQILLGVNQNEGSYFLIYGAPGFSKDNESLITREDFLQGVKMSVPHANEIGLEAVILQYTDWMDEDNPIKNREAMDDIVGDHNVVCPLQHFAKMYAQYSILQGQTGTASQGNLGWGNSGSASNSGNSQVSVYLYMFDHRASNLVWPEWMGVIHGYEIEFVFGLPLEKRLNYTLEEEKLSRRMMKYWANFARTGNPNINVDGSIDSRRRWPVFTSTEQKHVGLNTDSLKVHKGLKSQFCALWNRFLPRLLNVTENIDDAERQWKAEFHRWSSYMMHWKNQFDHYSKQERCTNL
row,SMILES,"inhibition at 20 min, 20 µM [%]"
1,CN(Cc1ccc(Br)cc1)Cc1nn(-c2ccccc2F)c2c1CCS(=O)(=O)O2,33.6
2,O=S1(=O)CCc2c(CN(CCO)Cc3ccc(Br)cc3)nn(-c3ccccc3F)c2O1,43.3

# System: not listed separately
# Test: Neuroprotective activity against H2O2 induced cytotoxicity in […] cells assessed as cell viability at 25 uM preincubated for 3 hrs followed by addition of H2O2 measured after 24 hrs by MTT assay
# Format: functional
# Settings: PC-12, time 27 hrs, read-out: Activity
# Procedure, shortened: (§3)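 PC12 cells seeded at 1×10^4/well and incubated overnight. Pretreated 3 h with compound (1–25 µM), then medium replaced with fresh medium containing compound plus 100 µM H2O2 for a further 24 h. Viability read by MTT (0.5 mg/mL, 4 h), formazan dissolved in DMSO, OD at 492 nm, corrected for blank.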
row,SMILES,viability at 25 µM [%]
1,O=S1(=O)CCc2c(CN(CCO)Cc3ccc(Br)cc3)nn(-c3ccccc3F)c2O1,49.6

# System: PC-12
# Test: Neuroprotective activity against H2O2 induced cytotoxicity in […] cells assessed as cell viability preincubated for 3 hrs followed by addition of H2O2 measured after 24 hrs by MTT assay
# Format: functional, cell-based
# Settings: dose 6.25-25 µM, time 27.0 hrs
# Procedure, shortened: as §3
row,SMILES,Activity
1,O=S1(=O)CCc2c(CN(CCO)Cc3ccc(Br)cc3)nn(-c3ccccc3F)c2O1,Dose-dependent effect

# Target: T1, Cholinesterase
# Test: Mixed inhibition of equine serum BChE using butyrylthiolcholine iodide as substrate by Lineweaver-Burk plot analysis
# Format: cell-free
# Settings: not given
# Procedure, shortened: as §2
row,SMILES,Ki [nM]
1,O=S1(=O)CCc2c(CN(CCO)Cc3ccc(Br)cc3)nn(-c3ccccc3F)c2O1,24

# System: not listed separately
# Test: Selectivity for equine serum BuChE over recombinant electric eel AChE
# Settings: not given
row,SMILES,Selectivity Index
1,O=S1(=O)CCc2c(CN(CCO)Cc3ccc(Br)cc3)nn(-c3ccccc3F)c2O1,> 2000

# System: not listed separately
# Test: Neuroprotective activity against H2O2 induced cytotoxicity in […] cells assessed as cell viability at […] uM preincubated for 3 hrs followed by addition of H2O2 measured after 24 hrs by MTT assay
# Format: functional
# Settings: PC-12, time 27 hrs, read-out: Activity
row,SMILES,viability at […] [%]
1,O=S1(=O)CCc2c(CN(CCO)Cc3ccc(Br)cc3)nn(-c3ccccc3F)c2O1,40.9

# System: not listed separately
# Test: Octanol/Water partition coefficient, log P of the compound in PBS buffer at pH7.4 measured after 48 hrs by shake flask method
# Format: physicochemical
# Settings: pH 7.4
# Procedure, shortened: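 Shake-flask partition between equal volumes of n-octanol and PBS pH 7.4, pre-saturated by sonication and standing 24 h. Compound added, vessel sealed and shaken at 37 °C for 48 h to equilibrate, then phases analysed by HPLC.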
row,SMILES,logD at 48 h
1,O=S1(=O)CCc2c(CN(CCO)Cc3ccc(F)cc3)nn(-c3ccccc3F)c2O1,2.42
2,O=S1(=O)CCc2c(CN(CCO)Cc3ccccc3)nn(-c3ccccc3F)c2O1,2.05
3,O=S1(=O)CCc2c(CN(CCO)Cc3ccc(Br)cc3)nn(-c3ccccc3F)c2O1,1.93
4,CCN(Cc1ccccc1)Cc1nn(-c2ccccc2F)c2c1CCS(=O)(=O)O2,2

# System: L02
# Test: Cytotoxicity against human L02 cells assessed as reduction in cell viability at 50 uM measured after 24 hrs by MTT assay
# Format: cell-based
# Settings: l02, 24 h
# Procedure, shortened: as §1
row,SMILES,Activity [%]
1,O=S1(=O)CCc2c(CN(CCO)Cc3ccc(Br)cc3)nn(-c3ccccc3F)c2O1,95.3
